Bioassay records: PubChem BioAssay, several laboratories
FXIIa inh: human FXIIa protease inhibitors, primary screen, biochemical, 1536-well; Coagulation factor XII (Homo sapiens), P00748; purified FXIIa, Boc-QGR-AMC fluorogenic substrate, 2 h; inhibition, % at 5 µM; actives 0.3% (n = 220,000); AID 800, 2007; in the data active means inhibition above about 40%;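 further: 0% = enzyme with no compound and 100% = blank without enzyme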
Thrombin inh: human alpha-thrombin inhibitors, primary screen, counter-screen for coagulation protease inhibitor project, biochemical, 1536-well, fluorogenic AMC substrate; Prothrombin (Homo sapiens), P00734; Boc-VPR-AMC fluorogenic substrate cleavage; inhibition, % at 5 µM; actives 0.26% (n = 220,000); AID 1046, 2008;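 active means inhibition at or above 40%; inactive means inhibition below 40%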;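 further: 0% = enzyme with no compound and 100% = wells without enzyme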
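Assay system: human alpha-thrombin enzyme. Reagent: Boc-VPR-AMC substrate, 15 µM final. Compound dosing: one concentration per compound, 5 µM, with 0.2% DMSO. Incubation: room-temperature reaction. Technique: AMC fluorescence, 355/460 nm. Measure: % inhibition relative to enzyme controls and enzyme-free blanks.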
FXIa inh: human FXIa protease inhibitors, primary screen, biochemical, 1536-well | purified FXIa, Boc-Glu-Ala-Arg-AMC fluorogenic substrate | inhibition, % at 5 µM | actives 0.14% (n = 220,000);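 active means inhibition of at least 40%; inactive means inhibition below 40%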;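 further: fluorescence of freed AMC excited at 355 nm; 0% = enzyme without compound and 100% = no enzyme blank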
KLK5 inh: human KLK5 protease inhibitors, primary screen, biochemical, 1536-well; inhibition, % at 5 µM; actives 0.59% (n = 210,000); AID 873, 2007; recombinant hK5, fluorogenic AMC substrate cleavage;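 active means inhibition of 40% or more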;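 further: 0% = enzyme controls without compound and 100% = no-enzyme blanks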
Target sequence (Q9Y337 67-293 limits assumed): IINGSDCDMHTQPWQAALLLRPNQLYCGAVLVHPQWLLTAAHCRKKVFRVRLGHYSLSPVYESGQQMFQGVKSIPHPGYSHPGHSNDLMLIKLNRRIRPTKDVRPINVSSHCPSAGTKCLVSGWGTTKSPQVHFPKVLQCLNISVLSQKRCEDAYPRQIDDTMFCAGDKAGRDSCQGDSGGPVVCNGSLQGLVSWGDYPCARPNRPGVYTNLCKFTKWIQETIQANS
m-calpain inh: inhibitors of pig calpain II, primary screen, biochemical, fluorogenic peptide substrate, 1536-well | purified calpain II, 30 min | inhibition, % at 16 µM | actives 0.37% (n = 220,000);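 active means inhibition above about 50%, limit read from the data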
Starred values were filed as active, the others as inactive; i = inactive; . = not tested or not shown. Most compounds without a hit are left out; they make up all but 1.4% or so of the library.

SMILES	FXIIa inh	Thrombin inh	FXIa inh	KLK5 inh	m-calpain inh
O=[N+]([O-])c1ccc(NC(=S)NCCc2ccc(Cl)cc2)cc1	21.4	-0.4	19.4	-8.4	67.7*
CC1CCN(S(=O)C23CC4CC(CC(C4)C2)C3)CC1 (centres undefined)	7.7	-7.6	1.9	2.6	56.4*
CS(=O)(=O)N1CCC(C(=O)N2CCN(C(c3ccccc3)c3ccccc3)CC2)CC1	-0.9	1.1	-5.7	1.7	-5.7
COC(=O)c1ccc2nc(NC(=O)CN3C(=O)CCC3=O)sc2c1	21.1	15.0	13.3	49.9*	2.1
COc1ccc(S(=O)(=O)NCCC(C)C)cc1OC	17.6	10.2	4.0	121.0*	21.5
C=CCN(CC=C)C(=O)c1c(OC)cccc1OC	15.6	3.6	7.5	-7.7	2.1
O=C(CN(Cc1ccco1)C(=O)CCC(=O)Nc1nccs1)NCc1ccccc1	11.7	0.2	4.4	-7.1	-5.3
CCN1CCN(c2ccc(N=Cc3ccccc3O)cc2)CC1	8.4	.	2.0	-3.2	-9.3
CCN(/N=C/C=C/c1ccccc1)c1cc(=O)n(C)c(=O)[nH]1	0.1	-1.3	-4.2	-0.2	52.1*
CCOC(=O)c1ccc(NC(=O)Nc2cccc(C)n2)cc1	20.4	14.9	45.0*	11.0	36.5
CCc1nc2ccccc2c(C(=O)OCC(=O)C(C)(C)C)c1C	27.4	46.8*	29.2	31.9	11.2
COc1cccc(C2=CC(c3cccs3)n3nnnc3N2)c1 (centres undefined)	10.5	2.9	8.6	-3.8	67.6*
CC(=O)c1ccc(NC(=O)c2ccc(CNc3c(N4CCCC4)c(=O)c3=O)cc2)cc1	10.9	-3.3	1.3	4.9	-5.9
CCOc1ccc(NC(=S)N(CCCN2CCOCC2)Cc2cn(C)c3ccccc23)cc1	7.6	1.9	2.2	-2.1	-11.1
CC(C)Cn1c(N)c(C(=O)COC(=O)c2ccncc2)c(=O)n(C)c1=O	-0.1	2.2	5.9	3.5	-16.6
O=C(Cn1nnc2ccccc2c1=O)Nc1cccc(S(=O)(=O)N2CCOCC2)c1	8.8	6.5	0.9	3.8	-3.3
FC(F)(F)c1cccc(N2CCN(C(=S)NC3CCCC3)CC2)c1	18.0	-3.7	13.8	-32.9	51.8*
CCCCCCn1ccc(=N)cc1	9.5	-1.4	-0.9	-6.9	10.2
CCOC(=O)C1CCCN(c2c(NCCCN(C)c3ccccc3)c(=O)c2=O)C1 (centres undefined)	25.6	22.3	11.2	41.6*	100.3*
CCOC(=O)/C(C(=O)Nc1ccccc1Cl)=C1/NC(C)(C)Cc2ccccc21	16.6	-0.1	3.9	4.6	-12.7
CCc1ccc(C(O)(c2ccccc2OC)C(CN2CCOCC2)c2ccccc2)cc1 (centres undefined)	0.0	-1.1	-5.1	-15.3	8.9
CC(=O)Nc1ccc(C(=O)n2cnc3cc(C)c(C)cc32)cc1	8.8	-0.3	-3.8	3.7	-26.5
COc1ccc(C(=O)/C=C/Sc2nc3ccccc3o2)cc1	6.2	-4.5	3.1	-8.3	1.6
O=C(Nc1cccnc1)c1cccs1	5.3	-0.8	3.7	-15.2	64.2*
O=C(CNC(=S)N(Cc1ccccc1Cl)C1CCCC1)NCCN1CCOCC1	12.2	-5.0	-4.0	-1.3	36.0
O=C(N[C@@H](Cc1ccccc1)C(=O)OCc1ccccc1)c1nc[nH]c1C(=O)NCc1ccccc1	9.4	-3.1	-0.9	-3.7	27.8
CCOc1cc(CNc2ccc(O)cc2)cc(Br)c1OCc1ccccc1F	28.0	-0.6	22.4	-15.9	73.3*
O=C(Oc1ccc(=O)n(-c2ccccc2)n1)c1ccc(Cl)cc1	20.9	4.9	51.3*	-13.0	-24.4
O=C(Nc1ccc(N2CCOCC2)cc1)C1CCN(S(=O)(=O)c2ccccc2F)CC1	6.3	69.9*	7.4	7.9	-3.0
CC(=O)Nc1cccc(C(=O)N/N=C/c2ccc(C)o2)c1	1.5	-6.7	-3.1	2.2	17.4
